Results taken from ChEMBL document CHEMBL5653624 (Biochem Pharmacol, 2016).
The source made the active and inactive calls. The calls are words filed in the database; no cut-off is given here.

Tests used:
HASMC [1] = assay: Antiinflammatory activity in HASMC cells assessed as effect on LPS/IFNgamma-induced TNFalpha gene expression at 2 uM […] and measured after 4 hrs by RT-qPCR analysis; type: functional, cell-based; conditions: Homo sapiens
In short: (§1)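 HBE cells (passage 73–103) or immortalized hASM cells (2–3 donors, passage 27–35), serum-starved. Then 2 μM RGFP966 for 20 h, with LPS/IFNγ for the last 4 h. Total RNA isolated; RT-qPCR by 2−ΔΔCt, fold change versus LPS/IFNγ control. Mean ± SD of 3–5 independent experiments.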

RAW264.7 [2] = assay: Antiinflammatory activity in mouse RAW264.7 cells assessed as down regulation of LPS/IFNgamma-induced IL-6 gene expression at 1 uM preincubated for 20 hrs followed by LPS/IFNgamma stimulation and measured after 4 hrs by RT-qPCR analysis; type: functional, cell-based; conditions: time 24.0 hrs
In short: (§2)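 RAW 264.7 macrophages in DMEM/10% FBS received 1 μM RGFP966 for 20 h, with LPS/IFNγ for the last 4 h. Washed with cold DPBS, total RNA isolated, integrity checked by 28S/18S. RT-qPCR by comparative Ct (2−ΔΔCt), fold change versus LPS/IFNγ control. Mean ± SD of 3–5 independent experiments.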

RAW264.7 [3] = assay: Antiinflammatory activity in mouse RAW264.7 cells assessed as down regulation of LPS/IFNgamma-induced IL-12b gene expression at 1 uM preincubated for 20 hrs followed by LPS/IFNgamma stimulation and measured after 4 hrs by RT-qPCR analysis; type: functional, cell-based; conditions: time 24.0 hrs; in short: as §2
HBE = assay: Antiinflammatory activity in HBE cells assessed as up regulation of LPS/IFNgamma-induced IL-6 gene expression at 2 uM […] by RT-qPCR analysis; type: functional, cell-based; conditions: Homo sapiens; in short: as §1
HASMC [4] = assay: Antiinflammatory activity in HASMC cells assessed as effect on LPS/IFNgamma-induced IL-6 gene expression at 2 uM […] and measured after 4 hrs by RT-qPCR analysis; type: functional, cell-based; conditions: Homo sapiens; in short: as §1
HASMC [5] = assay: Antiinflammatory activity in HASMC cells assessed as effect on LPS/IFNgamma-induced IL-12b gene expression at 2 uM […] and measured after 4 hrs by RT-qPCR analysis; type: functional, cell-based; conditions: Homo sapiens; in short: as §1
[6] = Toxicity in C57bl/6 mouse precision-cut lung slices assessed as effect on tissue viability up to 10 uM measured after 20 hrs by LDH release assay; type: tissue-based
In short: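 PCLS (250 μm) from male C57bl/6 mice, agarose-filled lungs, washed four times, 3 slices/well at 37 °C 5% CO2; inhibitor at 1 and 10 μM for 20 h. LDH in medium measured on automatic analyzer, expressed relative to maximal release from 3 slices lysed with 1% Triton X-100 (30 min, 37 °C).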

Lung [7] = assay: Antiinflammatory activity in C57bl/6 mouse precision-cut lung slices assessed as upregulation of LPS/IFNgamma-induced IL-10 gene expression at 1 to 10 uM preincubated for 20 hrs followed by LPS/IFNgamma stimulation and measured after 4 hrs by RT-qPCR analysis relative to control; type: functional; conditions: dose 1-10 µM; time 24 hrs
In short: (§3)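 PCLS, 250 μm thick, cut from agarose-filled lungs of male C57bl/6 mice (24–28 g, 8–10 weeks). Three slices per well at 37 °C, 5% CO2. Slices received RGFP966 at 1 and 10 μM final for 20 h, with 10 ng/ml LPS and 10 ng/ml IFNγ stimulation. RNA isolated; RT-qPCR fold change versus LPS/IFNγ control by 2−ΔΔCt. Mean ± SD, n = 3–5.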

Lung [8] = assay: Antiinflammatory activity in C57bl/6 mouse precision-cut lung slices assessed as upregulation of LPS/IFNgamma-induced Fizz1 gene expression at 1 to 10 uM preincubated for 20 hrs followed by LPS/IFNgamma stimulation and measured after 4 hrs by RT-qPCR analysis; type: functional, tissue-based; conditions: dose 1-10 µM, time 24.0 hrs; in short: as §3
[9] = biological target: T1, Histone deacetylase 3 (Mus musculus) (UniProt O88895); assay: Inhibition of HDAC3 in mouse RAW264.7 cells assessed as effect on histone H3 acetylation measured after 20 hrs by Western blot analysis; type: cell-based
T1 sequence (whole entry): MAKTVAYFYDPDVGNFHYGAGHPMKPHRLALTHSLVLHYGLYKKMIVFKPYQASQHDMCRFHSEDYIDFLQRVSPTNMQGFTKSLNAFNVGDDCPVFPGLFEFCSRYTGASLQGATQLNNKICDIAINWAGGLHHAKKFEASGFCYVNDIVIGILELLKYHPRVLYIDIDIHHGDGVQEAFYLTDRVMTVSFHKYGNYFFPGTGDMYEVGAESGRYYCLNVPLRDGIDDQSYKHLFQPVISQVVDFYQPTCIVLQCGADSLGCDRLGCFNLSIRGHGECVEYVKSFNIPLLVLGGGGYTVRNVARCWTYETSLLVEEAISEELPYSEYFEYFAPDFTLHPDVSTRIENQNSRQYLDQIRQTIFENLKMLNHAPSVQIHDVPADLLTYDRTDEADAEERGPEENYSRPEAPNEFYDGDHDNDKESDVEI
In short: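 Histones extracted from RAW 264.7 cells after 20 h inhibitor treatment, protein quantified by micro BCA (BSA standard), and H3 and H4 acetylation assessed by Western blot versus vehicle-treated cells.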

[10] = biological target: T1, Histone deacetylase 3 (Mus musculus); assay: Inhibition of HDAC3 in mouse RAW264.7 cells assessed as effect on LPS/IFNgamma-induced IkappaBalpha activation preincubated for 20 hrs followed by LPS/IFNgamma stimulation and measured after 1 hr by Western blot analysis; type: cell-based
RAW264.7 [11] = assay: Antiinflammatory activity in LPS/IFNgamma-stimulated mouse RAW264.7 cells assessed as effect on HDAC3 mRNA expression preincubated for 20 hrs followed by LPS/IFNgamma stimulation and measured after 4 hrs by RT-qPCR analysis; type: functional, cell-based; conditions: time 24.0 hrs
RAW264.7 [12] = assay: Antiinflammatory activity in LPS/IFNgamma-stimulated mouse RAW264.7 cells assessed as effect on IkappaBalpha mRNA expression preincubated for 20 hrs followed by LPS/IFNgamma stimulation and measured after 4 hrs by RT-qPCR analysis; type: functional, cell-based; conditions: time 24.0 hrs
Lung [13] = assay: Antiinflammatory activity in C57bl/6 mouse precision-cut lung slices assessed as effect on LPS/IFNgamma-induced HDAC1 expression at 1 to 10 uM preincubated for 20 hrs followed by LPS/IFNgamma stimulation and measured after 4 hrs by Western blot analysis; type: functional, tissue-based; conditions: dose 1-10 µM, time 24.0 hrs
[14] = biological target: T1, Histone deacetylase 3 (Mus musculus); assay: Effect on HDAC3 nuclear localization in LPS/IFNgamma-stimulated mouse RAW264.7 cells preincubated for 20 hrs followed by LPS/IFNgamma stimulation and measured after 1 hr by Hoechst staining based confocal laser scanning microscopy; type: cell-based
In short: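 RAW 264.7 cells at 20,000 cells/cm2 received 1 μM RGFP966 for 20 h, then 1 h LPS/IFNγ. Fixed in 4% formaldehyde, permeabilized with 0.25% Triton X-100, blocked with 5% BSA. Primary antibodies 2 h at 4 °C, AlexaFluor secondaries 1 h, Hoechst nuclear stain. Confocal imaging at 630×; 4 independent experiments.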

[15] = biological target: Histone deacetylase 2 (Mus musculus) (UniProt P70288); assay: Effect on HDAC2 nuclear localization in LPS/IFNgamma-stimulated mouse RAW264.7 cells preincubated for 20 hrs followed by LPS/IFNgamma stimulation and measured after 1 hr by Western blot analysis; type: cell-based
In short: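 RAW 264.7 cells treated for 20 h, then 1 h LPS/IFNγ, and fractionated into nuclear and cytosolic parts. Fractions immunoblotted, with PARP-1 and β-actin as internal controls. Densitometry with vehicle control set at 100%. Mean ± SD of 3–4 independent experiments.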

Histone deacetylase 2 (Mus musculus), sequence (P70288 whole entry): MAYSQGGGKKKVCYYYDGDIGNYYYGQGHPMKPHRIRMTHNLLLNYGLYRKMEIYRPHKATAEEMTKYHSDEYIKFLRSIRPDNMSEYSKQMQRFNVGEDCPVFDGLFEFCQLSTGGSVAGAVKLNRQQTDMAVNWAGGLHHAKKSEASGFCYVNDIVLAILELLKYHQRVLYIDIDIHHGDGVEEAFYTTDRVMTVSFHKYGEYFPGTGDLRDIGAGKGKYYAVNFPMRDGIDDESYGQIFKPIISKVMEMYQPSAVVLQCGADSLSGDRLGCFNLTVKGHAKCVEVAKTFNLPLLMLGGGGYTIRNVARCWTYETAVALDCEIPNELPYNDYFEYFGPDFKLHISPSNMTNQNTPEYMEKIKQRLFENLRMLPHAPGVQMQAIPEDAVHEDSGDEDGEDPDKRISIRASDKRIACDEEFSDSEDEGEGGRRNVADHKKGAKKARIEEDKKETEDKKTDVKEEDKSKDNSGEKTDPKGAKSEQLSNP

Structure (SMILES): Nc1cc(F)ccc1NC(=O)/C=C/c1cnn(C/C=C/c2ccccc2)c1
- Activity (HASMC [1]): inactive
- Activity (RAW264.7 [2]): Active
- Activity (RAW264.7 [3]): Active
- Activity (HBE): Active
- Activity (HASMC [4]): inactive
- Activity (HASMC [5]): inactive
- Activity [6]: Non-Toxic
- fold change (FC) (Lung [7]): 2
- Activity (Lung [8]): Active
- inhibition [9]: inactive
- inhibition [10]: inactive
- Activity (RAW264.7 [11]): inactive
- Activity (RAW264.7 [12]): inactive
- Activity (Lung [13]): inactive
- Activity [14]: inactive
- Activity [15]: inactive
